Screening data as filed in PubChem.
p97 inhibitor: inhibitors of human p97 ATPase, primary screen, biochemical; Transitional endoplasmic reticulum ATPase (Homo sapiens), P55072; recombinant p97 ATPase, Kinase-Glo ATP luminescence, 3 h; inhibition, % at 8 µM; 220,000 compounds, 0.42% hits; in the data active = inhibition above about 15%;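 also: 0% = DMSO vehicle and 100% = wells lacking enzyme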
RBBP9 inhibitor: human RBBP9 inhibitors, primary screen, biochemical, fluorescence polarization, FP-Rh probe, HTS | inhibition, % at 7.94 µM | Serine hydrolase RBBP9 (Homo sapiens), O75884 | 220,000 compounds, 0.2% hits | recombinant RBBP9 | AID 1515, 2009;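 active = inhibition above the campaign mean of all tested compounds plus 3 SD, cut at about 14% in these data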;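 also: plate controls were DMSO wells with RBBP9 for no effect and wells lacking RBBP9 protein for full effect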
Target sequence (O75884 whole entry, looked up): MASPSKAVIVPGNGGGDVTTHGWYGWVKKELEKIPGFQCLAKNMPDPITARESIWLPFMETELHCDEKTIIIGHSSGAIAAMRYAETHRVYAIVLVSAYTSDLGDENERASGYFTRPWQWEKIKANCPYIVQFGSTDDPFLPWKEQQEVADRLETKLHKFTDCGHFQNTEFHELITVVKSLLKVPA
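Measured by: FP readout at 525/598 nm; material: recombinant human RBBP9; also added: Serine-hydrolase probe FP-Rh, 375 nM pre-mixing; medium: Tris buffer pH 8.0, NaCl, Pluronic; replication: one well per compound; doses: one concentration, 7.94 µM nominal, 0.794% DMSO; timing: preincubation 30 min plus labeling 45 min at 25 °C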
PP1 inh: PP1-alpha phosphatase inhibitors, primary screen, counter-screen for PP5 inhibitor project, biochemical, fluorescence, OMFP substrate, single point; Serine/threonine-protein phosphatase PP1-alpha catalytic subunit (Homo sapiens), P62136; purified PP1alpha; inhibition, % at 6.7 µM; 320,000 compounds, 0.9% hits; AID 2235, 2010;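 active = inhibition above the mean inhibition of all tested compounds plus 3 SD, computed separately for each screening campaign, cut at about 15% in these data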
Target sequence (P62136 whole entry, looked up): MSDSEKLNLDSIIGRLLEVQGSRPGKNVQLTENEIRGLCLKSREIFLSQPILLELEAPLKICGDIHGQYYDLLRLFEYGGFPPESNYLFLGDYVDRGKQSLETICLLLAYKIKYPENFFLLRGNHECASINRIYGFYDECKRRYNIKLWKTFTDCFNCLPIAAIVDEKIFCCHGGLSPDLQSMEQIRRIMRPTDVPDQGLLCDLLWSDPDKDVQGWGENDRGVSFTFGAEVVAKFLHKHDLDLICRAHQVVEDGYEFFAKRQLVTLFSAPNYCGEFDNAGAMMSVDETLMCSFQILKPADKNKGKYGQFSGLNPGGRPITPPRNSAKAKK
PKD1 kinase inh: inhibitors of human PKD1 kinase, biochemical, fluorescence polarization; PKD1 kinase fluorescence polarization assay; Serine/threonine-protein kinase D1 (Homo sapiens), Q15139; inhibition, % (test concentration not listed); 200,000 compounds, 0.056% hits; in the data active = inhibition above about 50%
Hsp70 act: Hsp70 transcriptional activators, primary screen, cell-based, HeLa, Hsp70 promoter luciferase, luminescence, 10 µM | HeLa Hsp70 promoter luciferase reporter; scaled: vehicle 0, proteasome-inhibitor control 100% | activation, % at 10 µM | 200,000 compounds, 0.04% hits;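 active = activation above the mean across all tested compounds plus 3 SD, cutoff set per campaign, cut at about 5.5% in these data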;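 also: 100% = MG132 at 30 µM as the positive control and 0% = DMSO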
PP5 inh: PP5 phosphatase inhibitors, primary screen, biochemical, fluorescence. Serine/threonine-protein phosphatase 5 (Homo sapiens), P53041. purified PP5c, OMFP substrate fluorescence. inhibition, % at 6.7 µM. 320,000 compounds, 0.18% hits. AID 1987, 2009;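 active = inhibition above the campaign's mean inhibition across all tested compounds plus 3 SD, cut at about 9.5% in these data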;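 also: 0% = DMSO only and 100% = 100 µM cantharidin control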
PP5 conf: PP5 phosphatase inhibitors, confirmation, biochemical, fluorescence, human. shares compounds with PP5 inh. Purified PP5, fluorogenic phosphatase substrate. inhibition, % at 6.7 µM. 460 compounds, 22% hits; in the data active = inhibition above about 9.5%
PP1 counter 3x: PP1 phosphatase inhibitors, counter-screen for PP5 inhibitor project, biochemical, fluorescence, triplicate; shares compounds with PP5 inh; PP1 enzyme, fluorescent phosphatase substrate; inhibition, % at 6.7 µM; 460 compounds, 4% hits; in the data active = inhibition above about 16%
Active calls of the source: *; x = not tested or not shown. An excerpt weighted towards active compounds, which were near 1.5% of everything screened.

SMILES	p97 inhibitor	RBBP9 inhibitor	PP1 inh	PKD1 kinase inh	Hsp70 act	PP5 inh	PP5 conf	PP1 counter 3x
O=S(=O)(NCc1ccccc1)[C@@H]1CC2C=CC1C2 (stereo partly specified)	x	x	2	x	x	-2	x	x
Cc1ccc(C(=O)NNc2cc(N3CCCC3)nc(N3CCCC3)n2)cc1	3	10	12	1	0	17*	40*	-1
COc1cc2nc(SCc3ccc(Cl)cc3Cl)n(Cc3cccs3)c(=N)c2cc1OC	-3	-17	-4	-6	0	-2	x	x
COc1ccc([N+](=O)[O-])cc1NC(=S)NC(C)=O	1	-5	-3	-8	0	-2	x	x
CC(C)C[C@H](NC(=O)c1nc[nH]c1C(=O)NCC(=O)OC(C)(C)C)C(=O)OCc1ccccc1	x	x	9	x	x	12*	9	9
CN(C)c1ccc(NC(=O)Cc2ccccc2)c2ccccc12	x	x	-4	x	x	-2	x	x
Cc1nnc(NC(=O)C2C3C=CC(O3)C2C(=O)O)s1 (stereo unspecified)	3	-1	1	-5	0	16*	16*	13
Cc1cc(CN2CCN(CC(=O)Nc3cc(C(F)(F)F)ccc3-n3cncn3)CC2)no1	x	x	0	x	x	-2	x	x
O=C(NC1CCCCC1)c1ccc(-c2cccc([N+](=O)[O-])c2)o1	x	x	1	x	x	-3	x	x
NC(=O)C1CC(=O)N(c2ccc(OCc3ccc(F)cc3)cc2)C1 (stereo unspecified)	x	x	-5	x	x	0	x	x
O=C(O)CCC(=O)c1c[nH]c2ccccc12	2	-5	-2	-3	0	12*	-6	-2
CCCNC(=O)CCn1cc(-c2ccc(OC)cc2)nc1-c1ccncc1	x	x	-2	x	x	-1	x	x
C=CCSc1nc2ccccc2n1C(=O)/C=C/c1ccc(OC)c(OC)c1	6	-7	-3	1	0	3	x	x
COC(=O)c1ccc(NC(=O)C2C3C=CC(O3)C2C(=O)O)cc1 (stereo unspecified)	3	-5	8	-4	0	21*	5	6
Cc1cccc(NC(=O)C2C3C=CC(O3)C2C(=O)O)c1C (stereo unspecified)	x	x	2	x	x	10*	0	4
COc1cc(C(C)=O)ccc1COc1ccc(C(=O)O)cc1OC	5	-10	-1	x	x	11*	-1	-1
CCOC(=O)c1c(C)[nH]c(C(=O)OC(C)C(=O)NC2CCCCC2C)c1C (stereo unspecified)	x	x	1	x	x	-1	x	x
CC(C)C[C@H](NC(=O)c1nc[nH]c1C(=O)N[C@@H](CCCCNC(=O)OC(C)(C)C)C(=O)OC(C)(C)C)C(=O)OC(C)(C)C	x	x	11	x	x	14*	9	11
Cc1ccc(CN2CCNC(=O)C2CC(=O)NC2CCCCCC2)cc1 (stereo unspecified)	x	x	0	x	x	-1	x	x
CCCOC(=O)c1cc(NC(=O)/C=C/c2ccccc2)ccc1O	0	-15	-1	4	0	1	x	x
C=CCN1C=C2C(=O)C(C)(OC(=O)CCC(=O)OC)C(=O)C=C2C=C1C1CC1 (stereo unspecified)	x	x	-3	x	x	9	x	x
Cc1ccnc(NC(=O)COC(=O)c2ccc(F)cc2F)n1	3	0	-5	x	x	15*	-5	-5
O=C(COc1ccc(-c2ccccc2)cc1)N/N=C/c1cc(O)ccc1Br	1	-57	7	7	0	3	x	x
CCC(C)NC(=O)c1ccc(CSc2nc3ccncc3n2Cc2ccc(F)cc2)cc1 (stereo unspecified)	5	-2	2	2	0	1	x	x
Nc1nnc(SCc2ccc(F)cc2Cl)s1	0	-5	-1	-3	0	13*	-6	-3
SMILES	p97 inhibitor	RBBP9 inhibitor	PP1 inh	PKD1 kinase inh	Hsp70 act	PP5 inh	PP5 conf	PP1 counter 3x
CC(=O)N(CN1C(=O)c2ccc([N+](=O)[O-])cc2C1=O)c1cccc(C(=O)O)c1	-4	-1	0	-5	0	23*	-2	-4
CCOc1ccc(C2c3cc(OC)c(OC)cc3CC(=O)N2c2ccc(OC)cc2)cc1 (stereo unspecified)	-1	0	2	-13	0	9.7*	1	0
CCOC(=O)N1CCN(C(=O)c2cccn3c(=O)c4cc(Cl)ccc4nc23)CC1	0	-4	1	8	0	11*	-5	-5
O=S(=O)(c1ccc(OC(F)(F)F)cc1)N1CCC(O)(c2cccc(C(F)(F)F)c2)CC1	x	x	12	x	x	11*	7	8
Nc1ccc(O)cc1	x	x	13	x	x	11*	5	-2
COc1ccc(Nc2sc(C(=O)Nc3cccc(Cl)c3)c(N)c2C(=O)Nc2ccccc2OC)cc1	2	-22	9	11	0	12*	1	6
CN=c1scc(-c2ccccc2F)n1/N=C/c1ccc[nH]1	-3	0	7	9	0	2	x	x
COC(=O)c1ccc(C2/C(=C(/O)c3ccc(OC)cc3)C(=O)C(=O)N2c2cc(C)on2)cc1 (stereo unspecified)	-4	-7	2	16	0	3	x	x
Cc1cccn2c(=O)c(C=C(C#N)C#N)c(N3CCN(c4cccc(Cl)c4)CC3)nc12	x	x	-2	x	x	-7	x	x
CN(C)c1ncnc(N(C)C)c1[N+](=O)[O-]	-8	-6	-1	x	x	1	x	x
CCOc1ccc(OCCC(=O)N2CCc3cc(OC)c(OC)cc3C2)cc1	x	x	0	x	x	0	x	x
O=C1c2ccccc2C(=O)C12OC2c1cccc2ccccc12 (stereo unspecified)	7	3	0	2	0	10*	35*	17*
COc1ccc(C(=O)NC2CCN(CC(=O)NCc3cccc(OC)c3)CC2)cc1	x	x	-1	x	x	12*	-3	-6
CCSc1nnc(NC(=O)CSc2nc3c(c(=O)n2-c2ccccc2)SCC3)s1	6	-8	-4	-8	0	12*	-4	-2
CCOC(=O)c1c(NC(=O)C2C3CCC(O3)C2C(=O)O)sc2c1CCCC2 (stereo unspecified)	4	-6	9	0	0	14*	11*	7
Cc1ccc(NC(=O)C2C3C=CC(O3)C2C(=O)O)c(C)c1 (stereo unspecified)	x	x	3	x	x	18*	0	12
